According to ChEMBL document CHEMBL1914440, “Discovery of potent, selective, and orally bioavailable alkynylphenoxyacetic acid CRTH2 (DP2) receptor antagonists for the treatment of allergic inflammatory diseases” (J Med Chem, 2011):

How the values were obtained:
[1] = Percentage unbound in mouse plasma; type: ADME, cell-free
[2] = biological target: T1, Prostaglandin D2 receptor 2 (Homo sapiens, UniProt Q9Y5Y4); assay: Displacement of [3H]PGD2 from human CRTH2 expressed in chinese hamster CHO cells by liquid scintillation counting; type: cell-based
T1 sequence (Q9Y5Y4 whole entry): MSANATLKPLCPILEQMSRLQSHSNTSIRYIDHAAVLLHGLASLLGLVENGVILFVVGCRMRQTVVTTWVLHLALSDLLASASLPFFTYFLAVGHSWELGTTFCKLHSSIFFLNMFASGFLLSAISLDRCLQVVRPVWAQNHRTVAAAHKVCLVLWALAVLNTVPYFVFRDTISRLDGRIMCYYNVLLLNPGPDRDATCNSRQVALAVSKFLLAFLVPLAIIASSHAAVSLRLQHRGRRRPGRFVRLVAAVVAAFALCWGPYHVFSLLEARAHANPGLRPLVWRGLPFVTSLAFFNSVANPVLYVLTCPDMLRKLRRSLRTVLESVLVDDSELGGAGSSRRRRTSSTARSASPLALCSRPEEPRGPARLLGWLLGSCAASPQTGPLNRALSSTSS
Procedure, shortened: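 Scintillation proximity competition assay: 2–5 μg human CRTH2 cell membranes, 1.5 nM [3H]PGD2, WGA-SPA beads, 10 mM HEPES/KOH pH 7.4, 10 mM MnCl2, protease inhibitors, 1% DMSO; 90 min, room temperature, shaking. Nonspecific binding defined with 1 μM PGD2. Ki by Cheng–Prusoff, mean of ≥3 independent dose–response experiments.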

[3] = Percentage unbound in rat plasma; type: ADME, cell-free
[4] = Intrinsic clearance in human liver microsomes assessed per mg of protein at 1 uM by LC/MS/MS analysis; type: ADME, Microsome
[5] = Percentage unbound in human plasma; type: ADME, cell-free
[6] = Intrinsic clearance in rat liver microsomes assessed per mg of protein at 1 uM by LC/MS/MS analysis; type: ADME, Microsome
[7] = Clearance in BALB/c mouse at 5 mg/kg, po by LC/MS/MS analysis; type: ADME, organism-based; parameters: dose 5 mg/kg, route oral; settings: in vivo
[8] = Oral bioavailability in BALB/c mouse at 5 mg/kg by LC/MS/MS analysis; type: ADME, organism-based; settings: in vivo
Procedure, shortened: (§1)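 Mouse PK after a 5 mg/kg oral dose.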

[9] = AUC in BALB/c mouse at 5 mg/kg, po; type: ADME, organism-based; parameters: dose 5 mg/kg, route oral; settings: plasma; procedure, shortened: as §1

Cc1ccc(S(=O)(=O)N(C)C)cc1C#Cc1cc(Cl)ccc1OCC(=O)O
fraction unbound [1]: 0.01 | Ki [2]: 5 nM | fraction unbound [3]: 0.004 | microsomal CLint at 1 µM [4]: < 10 µL/min/mg | fraction unbound [5]: 0.004 | microsomal CLint at 1 µM [6]: 22 µL/min/mg

Cc1ncccc1C#Cc1cc(Cl)ccc1OCC(=O)O
Ki [2]: 143 nM

Cc1ccc(S(=O)(=O)N(C)CCN(C)C)cc1C#Cc1cc(Cl)ccc1OCC(=O)O
Ki [2]: 369 nM

CS(=O)(=O)c1cc(C#Cc2cc(Cl)ccc2OCC(=O)O)ccc1-c1ccc(C(F)(F)F)cc1
Ki [2]: 43 nM

O=C(O)COc1ccc(Cl)cc1C#Cc1ccc(F)cc1F
Ki [2]: 101 nM

N#Cc1ccc(OCC(=O)O)c(C#Cc2ccccc2Cl)c1
Ki [2]: 24 nM

CC(C)(C)N1C(=O)c2ccc(C#Cc3cc(Cl)ccc3OCC(=O)O)cc2S1(=O)=O
Ki [2]: 14 nM

CCCS(=O)(=O)c1ccc(F)c(C#Cc2cc(Cl)ccc2OC(C)C(=O)O)c1 (stereo not drawn)
Ki [2]: 3 nM

Cc1ccc(S(=O)(=O)NC(C)(C)C)cc1C#Cc1cc(Cl)ccc1OCC(=O)O
Ki [2]: 5 nM

O=C(O)COc1ccc(Cl)cc1C#Cc1cccc(CO)c1F
Ki [2]: 41 nM

O=C(O)COc1ccc(Cl)cc1C#Cc1ccncc1
Ki [2]: 601 nM

Cc1ccc(S(=O)(=O)N(C)C(C)C)cc1C#Cc1cc(Cl)ccc1OCC(=O)O
fraction unbound [1]: 0.005 | Ki [2]: 3.8 nM | microsomal CLint at 1 µM [4]: < 10 µL/min/mg | fraction unbound [5]: 0.002 | microsomal CLint at 1 µM [6]: 64 µL/min/mg

COCc1ccc(F)c(C#Cc2cc(Cl)ccc2OCC(=O)O)c1
Ki [2]: 72 nM

CCCS(=O)(=O)c1cccc(C#Cc2cc(F)ccc2OCC(=O)O)c1
Ki [2]: 65 nM

CS(=O)(=O)c1cc(C#Cc2cc(Cl)ccc2OCC(=O)O)ccc1-c1ccccc1Cl
Ki [2]: 3.5 nM

CCCS(=O)(=O)c1ccc(Cl)c(C#Cc2cc(Cl)ccc2OCC(=O)O)c1
fraction unbound [1]: 0.006 | Ki [2]: 2.1 nM | fraction unbound [3]: 0.002 | microsomal CLint at 1 µM [4]: < 10 µL/min/mg | fraction unbound [5]: 0.003 | microsomal CLint at 1 µM [6]: < 10 µL/min/mg | CL/F [7]: 16.7 mL/min/kg | bioavailability [8]: 112%

Cc1ccc(S(=O)(=O)CCCO)cc1C#Cc1cc(Cl)ccc1OCC(=O)O
fraction unbound [1]: 0.048 | Ki [2]: 8 nM | fraction unbound [3]: 0.018 | fraction unbound [5]: 0.015

CS(=O)(=O)Cc1cccc(C#Cc2cc(Cl)ccc2OCC(=O)O)c1
Ki [2]: 48 nM

CC(C)c1ccc(S(C)(=O)=O)cc1C#Cc1cc(Cl)ccc1OCC(=O)O
fraction unbound [1]: 0.013 | Ki [2]: 4.6 nM | fraction unbound [3]: 0.004 | fraction unbound [5]: 0.003 | CL/F [7]: 8.33 mL/min/kg | AUC [9]: 2650 ng·h/mL | bioavailability [8]: 29%

CCS(=O)(=O)c1ccc(C)c(C#Cc2cc(Cl)ccc2OCC(=O)O)c1
Ki [2]: 8.6 nM

CCCC(Oc1ccc(Cl)cc1C#Cc1cc(S(=O)(=O)CCC)ccc1C)C(=O)O (stereo not drawn)
Ki [2]: 57 nM

Cc1ncc(S(=O)(=O)N(C)C)cc1C#Cc1cc(Cl)ccc1OCC(=O)O
Ki [2]: 41 nM

CCCS(=O)(=O)c1ccc(F)c(C#Cc2cc(Cl)ccc2OC(C)(C)C(=O)O)c1
Ki [2]: 260 nM

Cc1ccc(OCC(=O)O)c(C#Cc2ccccc2Cl)c1
Ki [2]: 283 nM

O=C(O)COc1ccc(Cl)cc1C#Cc1ccc(Cl)cc1
Ki [2]: 60 nM

O=C(O)COc1ccc(Cl)cc1C#Cc1ccccc1Cl
Ki [2]: 28 nM

Cc1ccc(S(=O)(=O)N2CCOCC2)cc1C#Cc1cc(Cl)ccc1OCC(=O)O
Ki [2]: 3.6 nM | microsomal CLint at 1 µM [4]: < 10 µL/min/mg | microsomal CLint at 1 µM [6]: 10 µL/min/mg | CL/F [7]: 31.7 mL/min/kg | AUC [9]: 1220 ng·h/mL | bioavailability [8]: 48%

CS(=O)(=O)Nc1cccc(C#Cc2cc(Cl)ccc2OCC(=O)O)c1
Ki [2]: 54 nM

CCCCCCc1ccncc1C#Cc1cc(Cl)ccc1OCC(=O)O
Ki [2]: 43 nM

CS(=O)(=O)c1cncc(C#Cc2cc(Cl)ccc2OCC(=O)O)c1
Ki [2]: 60 nM

COCCNS(=O)(=O)c1ccc(C)c(C#Cc2cc(Cl)ccc2OCC(=O)O)c1
Ki [2]: 3.6 nM | microsomal CLint at 1 µM [4]: < 10 µL/min/mg | microsomal CLint at 1 µM [6]: < 10 µL/min/mg | CL/F [7]: 33.3 mL/min/kg | AUC [9]: 831 ng·h/mL | bioavailability [8]: 33%

O=C(O)COc1ccc(Cl)cc1C#Cc1ccc(CO)cc1F
Ki [2]: 28 nM | microsomal CLint at 1 µM [4]: < 10 µL/min/mg | microsomal CLint at 1 µM [6]: < 10 µL/min/mg | CL/F [7]: 35 mL/min/kg | bioavailability [8]: 3%

C[S+]([O-])c1cccc(C#Cc2cc(Cl)ccc2OCC(=O)O)c1 (stereo not drawn)
Ki [2]: 3.2 nM

Cc1ccc(S(=O)(=O)c2ccccc2)cc1C#Cc1cc(Cl)ccc1OCC(=O)O
Ki [2]: 6 nM
